Consider four compounds from paper PMC5808564 (ChemMedChem, 2017).

Converted amounts (≈) assume the structure as drawn. Where two headings read alike, the source gives them in different places.

For data set [1], the system named is T. brucei bloodstream form (BSF) parasites (cell line 90-13, a 427 strain). In words: microbe, parasite or virus in culture. The data set is classed as cell-based, Trypanosoma brucei. The conditions noted are these: for % T. brucei BSF growth inhibition (10 μM): 10 μM compound; for % T. brucei BSF growth inhibition (10 μM) / inhibition at 10 µM: BLD = below level of detection; for inhibition at 10 µM: Trypanosoma brucei, A-427, read-out: % T. brucei BSF growth inhibition (10 μM), 10 μM compound.

In data set [2] the target is recombinant T. brucei hexokinase 1 (rTbHK1) (Trypanosoma brucei, UniProt Q38C42). The data set can be described thus: biochemical. Type of data set: biochemical.
A further data set deals with IMR-90 human cells. In words: Human cell line toxicity testing. Type of data set: cell-based.
The target in the next data set is Dopamine D3 (Homo sapiens, UniProt P35462). In words: PanLabs LeadProfilingScreen radioligand binding. The conditions noted are these: read-out: percent inhibition. In a few lines: (§1)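 Test compound screened once, at 10 μM, against a panel of mammalian targets; each run in duplicate. Values are percent inhibition at that single concentration; no IC50 determinations were made.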
Sequence of Dopamine D3 (P35462 whole entry): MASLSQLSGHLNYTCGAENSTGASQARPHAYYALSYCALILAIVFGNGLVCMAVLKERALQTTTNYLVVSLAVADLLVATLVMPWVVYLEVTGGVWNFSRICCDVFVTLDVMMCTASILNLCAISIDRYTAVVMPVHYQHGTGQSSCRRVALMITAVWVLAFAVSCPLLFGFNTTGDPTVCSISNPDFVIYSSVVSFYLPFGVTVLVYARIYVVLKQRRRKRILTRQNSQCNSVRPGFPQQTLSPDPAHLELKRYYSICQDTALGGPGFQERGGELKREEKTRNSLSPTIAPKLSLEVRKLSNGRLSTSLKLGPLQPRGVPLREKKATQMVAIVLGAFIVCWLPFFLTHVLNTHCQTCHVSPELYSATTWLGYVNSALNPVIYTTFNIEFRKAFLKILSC

Data set [3] deals with Dopamine transporter (DAT) (Homo sapiens, UniProt Q01959). In words: PanLabs LeadProfilingScreen radioligand binding. The conditions noted are these: read-out: percent inhibition. The procedure, abridged: as §1
Sequence of Dopamine transporter (DAT) (Q01959 whole entry): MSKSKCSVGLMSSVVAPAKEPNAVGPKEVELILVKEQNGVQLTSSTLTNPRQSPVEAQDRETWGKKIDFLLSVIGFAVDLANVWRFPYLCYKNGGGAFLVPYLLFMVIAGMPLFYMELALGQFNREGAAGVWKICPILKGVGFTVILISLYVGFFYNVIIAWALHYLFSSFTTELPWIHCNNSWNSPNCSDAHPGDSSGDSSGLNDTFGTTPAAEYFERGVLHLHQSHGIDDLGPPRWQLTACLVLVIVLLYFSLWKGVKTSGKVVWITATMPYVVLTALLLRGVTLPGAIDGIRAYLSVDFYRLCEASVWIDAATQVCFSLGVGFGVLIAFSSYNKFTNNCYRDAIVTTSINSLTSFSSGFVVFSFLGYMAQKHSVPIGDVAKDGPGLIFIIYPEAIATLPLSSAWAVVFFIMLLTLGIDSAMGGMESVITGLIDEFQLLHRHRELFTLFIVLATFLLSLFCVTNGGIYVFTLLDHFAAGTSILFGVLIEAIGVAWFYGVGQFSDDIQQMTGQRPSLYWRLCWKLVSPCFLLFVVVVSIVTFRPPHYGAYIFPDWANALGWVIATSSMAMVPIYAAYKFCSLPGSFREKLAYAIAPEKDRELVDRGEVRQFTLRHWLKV
Data set [4] deals with T1, Leukotriene, cysteinyl CysLT1 (Homo sapiens, UniProt Q9Y271).
T1 sequence (Q9Y271 1-337): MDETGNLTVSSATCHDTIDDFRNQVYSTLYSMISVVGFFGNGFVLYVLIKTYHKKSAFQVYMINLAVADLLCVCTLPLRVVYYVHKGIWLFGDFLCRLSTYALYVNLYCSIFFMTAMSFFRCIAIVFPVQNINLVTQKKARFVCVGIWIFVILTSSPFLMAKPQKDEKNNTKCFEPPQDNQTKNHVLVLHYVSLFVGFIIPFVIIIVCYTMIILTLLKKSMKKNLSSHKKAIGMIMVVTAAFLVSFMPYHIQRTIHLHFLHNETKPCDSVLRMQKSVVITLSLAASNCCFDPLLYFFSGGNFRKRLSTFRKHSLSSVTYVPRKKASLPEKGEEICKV
The data set can be described thus: PanLabs LeadProfilingScreen radioligand binding. Conditions: read-out: percent inhibition. The procedure, abridged: as §1

A further data set deals with T2, Adrenergic α1B (Rattus norvegicus, UniProt P15823).
T2 sequence (P15823 1-515): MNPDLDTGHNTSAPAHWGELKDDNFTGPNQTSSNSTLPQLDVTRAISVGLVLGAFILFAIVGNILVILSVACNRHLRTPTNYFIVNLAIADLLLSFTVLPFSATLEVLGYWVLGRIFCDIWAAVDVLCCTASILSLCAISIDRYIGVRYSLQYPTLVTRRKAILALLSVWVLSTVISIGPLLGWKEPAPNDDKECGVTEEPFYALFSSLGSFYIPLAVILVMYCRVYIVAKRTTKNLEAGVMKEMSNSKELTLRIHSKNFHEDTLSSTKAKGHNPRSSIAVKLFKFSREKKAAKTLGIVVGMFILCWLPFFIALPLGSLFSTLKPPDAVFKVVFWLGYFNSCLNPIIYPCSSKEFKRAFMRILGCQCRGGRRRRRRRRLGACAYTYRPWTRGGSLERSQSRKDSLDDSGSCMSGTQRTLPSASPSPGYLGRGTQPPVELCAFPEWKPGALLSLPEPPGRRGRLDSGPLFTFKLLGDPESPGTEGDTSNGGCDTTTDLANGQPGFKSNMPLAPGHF
In words: PanLabs LeadProfilingScreen radioligand binding. The conditions noted are these: read-out: percent inhibition. The procedure, abridged: as §1

Data set [5] can be described thus: Aqueous solubility, kinetic solubility method. The conditions noted are these: pH 7.4.
Another data set in a line: Plasma stability, human. Type of data set: in vitro ADME.
In the next data set the target is Dopamine D1 (Homo sapiens, UniProt P21728). The data set can be described thus: PanLabs LeadProfilingScreen radioligand binding. Conditions: read-out: percent inhibition. The procedure, abridged: as §1
Sequence of Dopamine D1 (P21728 whole entry): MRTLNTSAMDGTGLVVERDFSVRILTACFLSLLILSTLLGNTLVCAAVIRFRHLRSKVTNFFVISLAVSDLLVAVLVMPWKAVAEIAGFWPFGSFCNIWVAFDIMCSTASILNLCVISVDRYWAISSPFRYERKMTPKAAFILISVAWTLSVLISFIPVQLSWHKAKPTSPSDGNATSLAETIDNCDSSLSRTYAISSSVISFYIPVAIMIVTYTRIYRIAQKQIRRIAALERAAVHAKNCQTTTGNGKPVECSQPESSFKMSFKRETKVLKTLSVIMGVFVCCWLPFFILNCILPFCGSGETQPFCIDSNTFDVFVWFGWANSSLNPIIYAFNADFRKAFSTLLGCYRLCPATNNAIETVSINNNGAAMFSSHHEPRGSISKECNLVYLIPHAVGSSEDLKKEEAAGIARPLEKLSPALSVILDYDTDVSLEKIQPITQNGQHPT
Data set [6] can be described thus: Microsomal stability, mouse. Type of data set: in vitro ADME.
The nature of data set [7]: Microsomal stability, human. Type of data set: in vitro ADME.
A short description of another data set: Plasma stability, mouse. Type of data set: in vitro ADME.
The next data set in a line: Plasma protein binding. The data set is classed as in vitro ADME. Conditions: mouse, mouse species.
Data set [8] has as its target T3, human HK 4 (human glucokinase, hGlk) (Homo sapiens, UniProt P35557).
T3 sequence (P35557 1-465): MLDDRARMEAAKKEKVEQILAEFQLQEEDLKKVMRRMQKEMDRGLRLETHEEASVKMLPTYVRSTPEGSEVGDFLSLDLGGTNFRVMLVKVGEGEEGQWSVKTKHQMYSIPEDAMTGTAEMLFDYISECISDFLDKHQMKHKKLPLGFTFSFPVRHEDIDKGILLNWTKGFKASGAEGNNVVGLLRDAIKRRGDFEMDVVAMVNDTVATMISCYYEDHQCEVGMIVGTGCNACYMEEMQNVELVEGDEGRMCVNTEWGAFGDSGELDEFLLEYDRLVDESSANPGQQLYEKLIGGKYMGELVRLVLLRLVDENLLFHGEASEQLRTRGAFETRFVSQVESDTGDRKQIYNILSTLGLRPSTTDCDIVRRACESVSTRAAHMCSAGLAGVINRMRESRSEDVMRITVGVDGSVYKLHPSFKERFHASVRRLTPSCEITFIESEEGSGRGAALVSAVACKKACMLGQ
In words: Specificity assay against human glucokinase. Type of data set: biochemical. The conditions noted are these: for inhibition at 10 µM: read-out: % hGlk inhibition (10 μM). The procedure, abridged:
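Uses human hexokinase 4 (glucokinase; GenBank BC001890). Activity is read through a coupled reaction in which glucose-6-phosphate dehydrogenase converts the glucose-6-phosphate formed to 6-phosphogluconate. The coincident NADPH formation is followed at 340 nm.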

The subject of the next data set is Thyroid hormone. In words: PanLabs LeadProfilingScreen radioligand binding. The conditions noted are these: 10 μM, duplicate, rat. In a few lines: as §1
Data set [9] has as its target T4, Serotonin (5-hydroxytryptamine) 5-HT1A (Homo sapiens, UniProt P08908).
T4 sequence (P08908 1-422): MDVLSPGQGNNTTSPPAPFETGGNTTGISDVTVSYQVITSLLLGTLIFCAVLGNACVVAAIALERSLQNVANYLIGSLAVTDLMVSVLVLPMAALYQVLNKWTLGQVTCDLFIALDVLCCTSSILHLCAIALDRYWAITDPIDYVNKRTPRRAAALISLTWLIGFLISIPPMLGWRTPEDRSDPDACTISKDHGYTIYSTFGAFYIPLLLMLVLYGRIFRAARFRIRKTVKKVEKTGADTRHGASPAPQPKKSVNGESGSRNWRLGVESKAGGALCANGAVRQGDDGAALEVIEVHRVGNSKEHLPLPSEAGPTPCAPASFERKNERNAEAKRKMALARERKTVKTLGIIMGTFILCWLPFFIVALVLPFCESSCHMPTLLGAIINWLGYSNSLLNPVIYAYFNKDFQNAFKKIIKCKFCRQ
In words: PanLabs LeadProfilingScreen radioligand binding. Conditions: read-out: percent inhibition. In a few lines: as §1

A further data set has as its target Histamine H2 (Homo sapiens, UniProt P25021). In words: PanLabs LeadProfilingScreen radioligand binding. Conditions: read-out: percent inhibition. The procedure, abridged: as §1
The mark [10] stands for this setting: read-out: rTbHK1 potency (IC50 ± SEM), average of n ≥ 3 experiments.
[11] abbreviates: read-out: IMR90 toxicity (EC50), IMR-90 cells, 44-46 h.
The mark [12] stands for this setting: Homo sapiens, IMR-90, read-out: IMR90 toxicity (EC50).

Broadly, the IC50 is the concentration at which inhibition is half-maximal. The term EC50 denotes the concentration giving half of the maximal effect. Broadly, the inhibition is the percentage by which the read-out fell short of the control. The solubility is the dissolved amount per volume that the medium holds. The low end stands for little dissolved substance, the high end for much dissolved substance. As a reminder, the fraction unbound is free concentration divided by total concentration. Read a high fraction unbound as weak binding. One may read the Papp as the rate of passage across a membrane or cell layer, normalised by area and donor concentration. A high value points to ready permeation.

Sequence of Histamine H2 (P25021 whole entry): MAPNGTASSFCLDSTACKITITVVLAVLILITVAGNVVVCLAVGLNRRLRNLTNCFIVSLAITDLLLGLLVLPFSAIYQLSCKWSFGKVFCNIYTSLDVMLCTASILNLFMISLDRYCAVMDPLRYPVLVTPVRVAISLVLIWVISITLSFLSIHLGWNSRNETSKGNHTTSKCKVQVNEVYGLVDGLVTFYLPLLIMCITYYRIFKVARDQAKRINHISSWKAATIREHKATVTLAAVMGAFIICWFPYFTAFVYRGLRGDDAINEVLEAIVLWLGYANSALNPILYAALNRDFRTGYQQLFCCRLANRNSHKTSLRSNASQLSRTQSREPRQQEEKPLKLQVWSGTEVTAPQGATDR

“4-methoxybenzamidochlorobenzoic acid [Compound 1]”: the “aqueous solubility (PBS buffer, pH 7.4)” value is reported as above 274.3 μM. Further, the “activity on whole T. brucei BSF parasites (in words)” value in data set [1] is listed as “no appreciable activity”. Besides, the IC50 in [2] (setting [10]) came out at 9.1 µM. In addition, the EC50 in the data set on IMR-90 human cells (setting [11]) is above 25 µM.

`CC(C)(C)c1ccc(C(=O)Nc2cc(Cl)c(-c3ccccc3)cc2C(=O)O)cc1` [Compound 4f]: the inhibition at 10 µM turned out to be 86% on Dopamine D3; 88% in data set [3]; 87% in data set [4]; 53% on Adrenergic α1B; 95% in data set [1]; 57% on Dopamine D1. Also, the inhibition at 10 µM in [8] was found to be 35.2 ± 8.3%; in [9], 90%; at Histamine H2, 98%. Moreover, in data set [1] (10 µM), the “% T. brucei BSF growth inhibition (10 μM)” value amounted to 95.4 ± 0.8%. The compound also gave a solubility in data set [5] of 9.6 µM (≈ 3.92 µg/mL). Further, the “plasma stability, % parent remaining after 3 h” value in “Plasma stability, human” came out at 80.8%; in “Plasma stability, mouse”, 97.4%. The entries for the “microsomal stability, % parent remaining after 1 h” value in [6] and in data set [7] were 55.5% and 46.5%, respectively. Besides, the “improvement in rTbHK1 potency” value in data set [2] (compared to bromide 2) came out at 3.5 fold. The EC50 with IMR-90 human cells (setting [12]) was above 25 µM. Also, the fraction unbound in the data set “Plasma protein binding” (1 μM) is 0.01; in “Plasma protein binding” (10 μM) it was 0.009. This compound returned a percent inhibition with Thyroid hormone of 65%. Also, the Papp in “PAMPA permeability” (PAMPA permeability (Pe), donor pH 6.2, acceptor pH 7.4) came out at 1.6 ×10⁻⁶ cm/s; in the data set “PAMPA permeability” (pH 7.4, PAMPA permeability (Pe), donor pH 7.4, acceptor pH 7.4), 49 ×10⁻⁶ cm/s.

`CC(C)(C)c1ccc(C(=O)Nc2cc(Cl)c(-c3ccc4c(c3)OCCO4)cc2C(=O)O)cc1` [Compound 4y]: the inhibition at 10 µM in [1] was 98 ± 1.2%; in data set [8] it was 26.6 ± 0.4%. In addition, the IC50 in data set [2] came out at 0.6 ± 0.09 µM. In the data set on IMR-90 human cells (setting [12]), the EC50 is above 25 µM.

Take `CC(C)(C)c1ccc(C(=O)Nc2cc(Cl)c(-c3ccc4c(c3)OCO4)cc2C(=O)O)cc1` [Compound 4z]: the “% T. brucei BSF growth inhibition (10 μM)” value in data set [1] worked out at 89.8 ± 1.1%. Moreover, in data set [1] (3-day growth, n ≥ 3), the “T. brucei BSF potency (LD50 ± SEM)” value amounted to 3.0 ± 0.3 µM. Moreover, the IC50 in [2] (setting [10]) came to 3.9 ± 0.1 µM. Besides, in the data set with IMR-90 human cells (setting [11]), the 50% effective concentration (EC50) was above 25 µM. The “% hGlk inhibition (10 μM)” value in data set [8] (10 μM compound, BLD = below level of detection) amounted to 23.9 ± 2.5%.
